From ChEMBL document CHEMBL1154321, “Benzoxazole piperidines as selective and potent somatostatin receptor subtype 5 antagonists” (Bioorg Med Chem Lett, 2009) come the findings set out here.

In brackets after ≈: the same amount, converted by molar mass. Some results are limits rather than exact numbers.

In series [1] the target is Somatostatin receptor type 4 (Homo sapiens, UniProt P31391). Put plainly: Displacement of SST14 from human recombinant SST4 receptor. An outline of the steps:
(§1)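 Membranes prepared by sonication from cells expressing the SST receptor subtype, incubated with radiolabeled 11-Tyr SST-14 tracer and test compound at varying concentrations; non-labeled SST-14 defined non-specific binding. Incubation stopped by glass-fiber filtration, bound radioactivity counted; IC50 for half-maximal binding inhibition estimated and Ki derived.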

Series [2] addresses Somatostatin receptor type 2 (Homo sapiens, UniProt P30874). Put plainly: Displacement of SST14 from human recombinant SST2 receptor. An outline of the steps:
as §1

The nature of series [3]: Oral bioavailability in Wistar rat administered as single dose. Type of series: ADME, organism-based. Conditions: in vivo.
The nature of series [4]: Terminal half-life in Wistar rat administered as single dose. Format: ADME, organism-based. Conditions: in vivo, read-out: beta t1/2 (converted).
Series [5] can be described thus: Volume of distribution at steady state in Wistar rat administered as single dose. Format: ADME, organism-based. Conditions: in vivo, read-out: Vdss.
Series [6] concerns the target 5-hydroxytryptamine receptor 2B (Homo sapiens, UniProt P41595). Put plainly: Binding affinity to human 5HT2B receptor.
Another series concerns the target hERG (KCNH2) (Homo sapiens, UniProt Q12809). Put plainly: (§2) Inhibition of human ERG expressed in CHO cells by patch clamp technique. Type of series: cell-based. The note with it: human, CHO cells expressing human ERG.
A further series is filed under the species Homo sapiens. Put plainly: Selectivity ratio of Ki for human histamine H1 receptor to Ki for human SST5 receptor.
A short description of series [7]: Dissociation constant, pKa by spectrophotometry. Format: physicochemical.
In series [8] the target is Somatostatin receptor type 3 (Homo sapiens, UniProt P32745). Nature of the series: Displacement of SST14 from human recombinant SST3 receptor. An outline of the steps:
as §1

Series [9] can be described thus: Clearance in Wistar rat administered as single dose. Format: ADME, organism-based. The note with it: in vivo.
Series [10] in a line: Octanol-TAPSO partition coefficient, log D at pH 7.4 by spectrophotometry. Format: physicochemical. The note with it: octanol/TAPSO buffer. An outline of the steps: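 Spectrophotometric log D in 1-octanol/50 mM TAPSO buffer, pH 7.4, containing 5% (v/v) DMSO.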
Series [11] deals with T1, Somatostatin receptor type 5 (Homo sapiens, UniProt P35346). Put plainly: Antagonist activity at human SST5 receptor expressed in CHO cells assessed as inhibition of forskolin-induced cAMP release by TR-FRET assay. Format: functional, cell-based. An outline of the steps: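 Transfected cells incubated with forskolin, 0.15 nM SST-14 and test compound at varying concentrations; cellular cAMP measured by FRET-based assay. IC50 taken as concentration half-maximally reversing the SST-14 effect, read from concentration-versus-cAMP curves.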
On the technique in general: TR-FRET usually uses a lanthanide donor and a delayed reading to cut background.

The target in series [12] is Somatostatin receptor type 1 (Homo sapiens, UniProt P30872). Nature of the series: Displacement of SST14 from human recombinant SST1 receptor. An outline of the steps: as §1
Series [13] can be described thus: Solubility in phosphate buffer at pH 6.5 by lyophilization solubility assay. Format: physicochemical. An outline of the steps: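 Lyophilized DMSO stock solutions redissolved in 50 mM phosphate buffer, pH 6.5; solubility read spectrophotometrically.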
Series [14] in a line: sPermeability by PAMPA. Type of series: ADME. The note with it: read-out: permeability. An outline of the steps: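 Parallel artificial membrane permeation; Pe categorized as low (<0.1), medium (0.1–1.0) or high (>1.0).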
(In PAMPA a lipid-coated filter parts donor from acceptor wells.)

The target of series [15] is T1, Somatostatin receptor type 5. Put plainly: Displacement of SST14 from human recombinant SST5 receptor expressed in CHO cells by radioligand binding assay. Format: cell-based. An outline of the steps:
as §1

In series [16] the target is Voltage-gated inwardly rectifying potassium channel KCNH2 (Homo sapiens, UniProt Q12809). Described as §2. Format: cell-based.
Voltage-gated inwardly rectifying potassium channel KCNH2, sequence (Q12809 whole entry): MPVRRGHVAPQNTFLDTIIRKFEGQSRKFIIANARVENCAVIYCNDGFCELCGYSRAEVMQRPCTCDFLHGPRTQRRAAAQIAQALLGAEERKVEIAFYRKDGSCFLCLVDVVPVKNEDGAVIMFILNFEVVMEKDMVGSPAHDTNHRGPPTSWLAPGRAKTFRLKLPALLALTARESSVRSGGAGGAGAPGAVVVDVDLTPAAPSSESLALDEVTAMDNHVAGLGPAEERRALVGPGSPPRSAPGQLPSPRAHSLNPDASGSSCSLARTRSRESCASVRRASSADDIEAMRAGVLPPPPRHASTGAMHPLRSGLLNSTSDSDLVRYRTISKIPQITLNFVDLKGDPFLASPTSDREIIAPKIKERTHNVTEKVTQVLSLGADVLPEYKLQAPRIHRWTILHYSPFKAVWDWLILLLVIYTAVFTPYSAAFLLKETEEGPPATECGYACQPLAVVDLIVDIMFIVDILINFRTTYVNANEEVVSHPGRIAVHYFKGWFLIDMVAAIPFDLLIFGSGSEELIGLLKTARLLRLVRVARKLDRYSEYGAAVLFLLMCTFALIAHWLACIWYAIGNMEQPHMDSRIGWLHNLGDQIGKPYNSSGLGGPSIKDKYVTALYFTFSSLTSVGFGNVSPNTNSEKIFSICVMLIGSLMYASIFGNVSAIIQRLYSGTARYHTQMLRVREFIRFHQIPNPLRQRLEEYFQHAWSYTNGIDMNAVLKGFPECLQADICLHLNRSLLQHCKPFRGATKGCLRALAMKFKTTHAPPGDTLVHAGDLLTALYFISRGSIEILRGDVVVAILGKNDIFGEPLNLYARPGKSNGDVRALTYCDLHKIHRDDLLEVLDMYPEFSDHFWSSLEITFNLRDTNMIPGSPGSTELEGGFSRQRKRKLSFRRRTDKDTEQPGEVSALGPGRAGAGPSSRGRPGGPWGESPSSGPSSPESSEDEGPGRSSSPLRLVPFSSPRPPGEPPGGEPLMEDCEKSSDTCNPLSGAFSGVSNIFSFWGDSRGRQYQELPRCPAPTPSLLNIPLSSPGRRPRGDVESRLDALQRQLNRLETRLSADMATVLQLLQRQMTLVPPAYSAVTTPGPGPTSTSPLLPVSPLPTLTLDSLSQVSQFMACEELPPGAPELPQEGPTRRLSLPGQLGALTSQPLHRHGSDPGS

Somatostatin receptor type 3, sequence (P32745 whole entry): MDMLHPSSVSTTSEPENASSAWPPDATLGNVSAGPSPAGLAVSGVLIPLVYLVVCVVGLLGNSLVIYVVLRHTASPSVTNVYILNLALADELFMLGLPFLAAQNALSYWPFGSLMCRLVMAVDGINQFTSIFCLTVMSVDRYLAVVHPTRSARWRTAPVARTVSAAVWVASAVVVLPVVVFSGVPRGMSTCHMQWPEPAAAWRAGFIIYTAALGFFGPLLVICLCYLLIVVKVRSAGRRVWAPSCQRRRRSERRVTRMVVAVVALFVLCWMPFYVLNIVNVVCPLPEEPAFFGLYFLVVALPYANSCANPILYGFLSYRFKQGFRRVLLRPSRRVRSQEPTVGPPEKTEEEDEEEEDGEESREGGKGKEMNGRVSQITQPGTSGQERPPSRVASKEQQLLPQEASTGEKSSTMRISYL
T1 sequence (P35346 whole entry): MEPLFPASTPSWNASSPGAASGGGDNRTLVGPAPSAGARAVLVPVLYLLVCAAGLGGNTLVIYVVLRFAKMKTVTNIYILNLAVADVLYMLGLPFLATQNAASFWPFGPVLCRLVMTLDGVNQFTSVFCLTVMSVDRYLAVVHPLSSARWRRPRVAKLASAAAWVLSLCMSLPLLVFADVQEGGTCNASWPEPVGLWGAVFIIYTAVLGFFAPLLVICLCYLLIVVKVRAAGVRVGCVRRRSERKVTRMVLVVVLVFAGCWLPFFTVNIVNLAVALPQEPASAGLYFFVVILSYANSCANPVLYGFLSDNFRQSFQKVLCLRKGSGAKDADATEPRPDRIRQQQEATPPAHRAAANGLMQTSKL
Somatostatin receptor type 4, sequence (P31391 whole entry): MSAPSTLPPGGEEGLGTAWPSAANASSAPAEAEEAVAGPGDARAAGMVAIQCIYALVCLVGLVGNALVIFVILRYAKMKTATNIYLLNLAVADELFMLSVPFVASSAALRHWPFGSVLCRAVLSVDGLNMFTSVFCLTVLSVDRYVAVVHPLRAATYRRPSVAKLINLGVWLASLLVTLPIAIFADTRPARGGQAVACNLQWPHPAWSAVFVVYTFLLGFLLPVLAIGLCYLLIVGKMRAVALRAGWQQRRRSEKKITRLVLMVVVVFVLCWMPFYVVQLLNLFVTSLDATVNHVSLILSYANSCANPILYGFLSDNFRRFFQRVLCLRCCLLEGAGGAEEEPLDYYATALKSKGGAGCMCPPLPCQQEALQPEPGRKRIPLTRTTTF
Somatostatin receptor type 2, sequence (P30874 whole entry): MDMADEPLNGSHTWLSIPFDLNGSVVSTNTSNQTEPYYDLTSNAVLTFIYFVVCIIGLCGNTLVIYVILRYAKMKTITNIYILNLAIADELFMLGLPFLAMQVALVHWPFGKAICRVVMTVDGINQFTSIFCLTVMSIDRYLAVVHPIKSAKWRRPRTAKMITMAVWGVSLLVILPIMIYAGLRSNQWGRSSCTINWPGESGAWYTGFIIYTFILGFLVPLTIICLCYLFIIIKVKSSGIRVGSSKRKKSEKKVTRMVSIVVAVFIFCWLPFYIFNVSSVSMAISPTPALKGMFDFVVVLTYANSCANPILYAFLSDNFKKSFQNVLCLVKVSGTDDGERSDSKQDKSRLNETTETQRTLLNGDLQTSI
Somatostatin receptor type 1, sequence (P30872 whole entry): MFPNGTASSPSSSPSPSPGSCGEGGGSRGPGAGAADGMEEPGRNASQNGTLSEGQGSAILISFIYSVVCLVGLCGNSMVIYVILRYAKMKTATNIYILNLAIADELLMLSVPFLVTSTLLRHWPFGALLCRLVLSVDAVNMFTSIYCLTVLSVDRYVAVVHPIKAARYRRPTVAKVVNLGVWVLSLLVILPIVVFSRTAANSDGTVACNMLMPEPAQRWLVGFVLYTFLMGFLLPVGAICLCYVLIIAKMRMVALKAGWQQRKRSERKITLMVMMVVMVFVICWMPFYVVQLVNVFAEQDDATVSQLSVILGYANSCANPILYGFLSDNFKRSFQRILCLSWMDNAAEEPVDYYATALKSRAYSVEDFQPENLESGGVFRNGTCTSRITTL
hERG (KCNH2), sequence (Q12809 whole entry): as the sequence (Q12809 whole entry) above
5-hydroxytryptamine receptor 2B, sequence (P41595 whole entry): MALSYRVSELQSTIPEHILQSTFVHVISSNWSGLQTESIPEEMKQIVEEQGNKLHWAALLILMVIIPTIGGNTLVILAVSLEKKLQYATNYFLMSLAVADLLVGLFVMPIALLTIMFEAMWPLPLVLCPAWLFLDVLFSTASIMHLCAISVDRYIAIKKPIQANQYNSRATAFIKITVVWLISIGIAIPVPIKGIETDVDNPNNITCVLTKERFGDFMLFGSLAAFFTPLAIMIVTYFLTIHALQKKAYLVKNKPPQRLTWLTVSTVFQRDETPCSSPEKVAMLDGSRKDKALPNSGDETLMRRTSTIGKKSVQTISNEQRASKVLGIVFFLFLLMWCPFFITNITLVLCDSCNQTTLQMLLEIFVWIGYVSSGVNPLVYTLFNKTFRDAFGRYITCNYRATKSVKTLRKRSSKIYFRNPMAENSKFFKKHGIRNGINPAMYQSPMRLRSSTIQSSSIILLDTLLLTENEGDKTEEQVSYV

As usually defined, the Ki is the dissociation constant of the complex between target and ligand, obtained from inhibition or displacement. The bioavailability is the share of a dose that reaches the circulation, judged against a reference dose that is usually intravenous. In general, IC50 refers to the point on the concentration scale where inhibition reaches its midpoint. For orientation: pKa means the negative logarithm of the acid dissociation constant. A low value points to a stronger acid or weaker base. By clearance is commonly meant a measure of how efficiently the substance is removed, as volume per time. Lower therefore signals inefficient removal. For `CCOc1cc(CN2CCC(Nc3nc4ccccc4o3)CC2)ccc1OC`, the Ki in series [1] was above 10 µM; in series [2], above 10 µM; in [6], 0.041 µM; in [8], above 10 µM. Besides, in series [3], the bioavailability was 6%. Moreover, the half-life in series [4] was 0.7 h. Further, the Vd in series [5] came out at 4.1 L/kg. For the same compound, the half-maximal inhibitory concentration (IC50) on hERG (KCNH2) is below 0.1 µM. For the same compound, the Ratio Ki in the series listed under Homo sapiens was found to be 5.2. For the same compound, the pKa in [7] worked out at 8.3. The compound also registered a clearance in [9] of 84 mL/min/kg.

In general, logD refers to lipophilicity at a set pH, counting ionised and neutral species. One may read the solubility as the dissolved amount per volume that the medium holds. The low end stands for a poorly soluble substance, the high end for a readily soluble substance. For the compound `CCOc1cc(CN2CCC(Nc3nc4ccc(C(=O)O)cc4o3)CC2)cc(OCC)c1F`, the logD in [10] was found to be 1.33. The inhibition constant (Ki) in series [1] was above 10 µM; in [12], above 10 µM; in [2], above 10 µM; in [15], 0.018 µM; in [8], above 10 µM. For the same compound, the IC50 in series [11] was determined as 0.072 µM. The concentration in solution in [13] (solubility) was 6 µg/mL (≈ 13.1 µM). For the same compound, in series [3], the bioavailability was determined as 39%. Besides, the half-life in series [4] was 2.4 h. The Vd in series [5] worked out at 1.5 L/kg. The Papp in series [14] came out at 2.89 ×10⁻⁶ cm/s. In addition, the clearance in series [9] came out at 20 mL/min/kg.

In the case of `CCOc1cc(CN2CCC(Nc3nc4ccc(C(=O)O)cc4o3)CC2)ccc1Cl`, in series [10], the logD is 1.39. The Ki in [1] was above 10 µM; in series [12], above 10 µM; in series [2] it was above 10 µM; in series [15] it was 0.023 µM; in series [8], above 10 µM. The IC50 in series [11] was 0.098 µM; in series [16], above 10 µM. In addition, the concentration in solution in [13] (solubility) came to 7 µg/mL (≈ 16.3 µM). Further, the bioavailability in series [3] turned out to be 57%. Moreover, the half-life in series [4] is 3.1 h. The Vd in [5] was found to be 4.3 L/kg. In addition, in series [14], the Papp was determined as 3.6 ×10⁻⁶ cm/s. In [9], this compound came in with a clearance of 27 mL/min/kg.
